# Shown are actives, neighbours in structure and some others; about 0.72% of the full set was active somewhere.
# PolyA inhibitor: polyadenylation inhibitors in yeast reporter cells, primary screen, luminescence, S. cerevisiae; S. cerevisiae SKY197-pL101 polyadenylation reporter, beta-gal luminescence; efflux-impaired pdr1/pdr3 knockout yeast; score 100 = 6 SD above DMSO; activity score, % at 12 µM; 0.02% of 300,000 active;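 active means lowest replicate activity score at least 50, where 100 means six control SD above control mean; inconclusive means lowest score under 50 but half or more replicates reach 50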;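 further: yeast exposed to compound for 9 h at 30 °C; higher score means more reporter readthrough which indicates perturbed polyadenylation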
# GSK3 alpha inh: blockers of GSK3A enzyme activity – biochemical, luminescence, cell-free homogeneous, HTS, primary screen; 0.1% of 320,000 active; AID 2650, 2010; inhibition, % at 10 µM; GSK-3 alpha kinase, ADP-Glo luminescence, 60 min; Glycogen synthase kinase-3 alpha (Homo sapiens), P49840;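 active means more than half of replicates show inhibition above 20%; inconclusive means some but at most half of replicates above 20% inhibition; inactive means no replicate shows inhibition above 20%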;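 further: GST-tagged GSK-3 alpha with peptide substrate and 25 µM ATP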
# Target sequence (P49840 whole entry, looked up): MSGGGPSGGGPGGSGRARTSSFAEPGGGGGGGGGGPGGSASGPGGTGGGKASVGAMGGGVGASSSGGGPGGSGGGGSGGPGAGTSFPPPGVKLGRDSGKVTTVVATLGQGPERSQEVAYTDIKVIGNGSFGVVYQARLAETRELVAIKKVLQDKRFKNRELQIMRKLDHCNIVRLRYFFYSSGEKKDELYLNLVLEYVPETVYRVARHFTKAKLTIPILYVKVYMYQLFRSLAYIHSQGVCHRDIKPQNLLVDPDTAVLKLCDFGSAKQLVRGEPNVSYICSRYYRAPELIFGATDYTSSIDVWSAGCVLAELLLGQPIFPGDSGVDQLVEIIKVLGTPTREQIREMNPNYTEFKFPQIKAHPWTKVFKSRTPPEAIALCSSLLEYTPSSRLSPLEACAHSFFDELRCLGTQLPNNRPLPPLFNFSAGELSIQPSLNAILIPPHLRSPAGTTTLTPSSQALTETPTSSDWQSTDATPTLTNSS
# STK33 kinase inh: inhibitors of purified STK33 kinase, primary screen, biochemical, ADP-Glo luminescence, homogeneous, cell-free. Serine/threonine-protein kinase 33 (Homo sapiens), Q9BYT3. MBP phosphorylation. inhibition, % at 10 µM. 0.073% of 320,000 active;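 active means inhibition at or above 25%, using the most active replicate where run in duplicate; inactive means inhibition below 25%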
# AI-2 QS mod: Vibrio harveyi AI-2 quorum sensing modulators, primary screen, JMH597 strain, luminescence/OD600 ratio; activity change, % at 7.5 µM; 0.4% of 300,000 active; AID 2094, 2009; Vibrio harveyi JMH597 AI-2 luminescence/OD600 ratio, 9 h; active compounds read low; strain lacks LuxN and CqsS sensors; 0 = neutral-control median; in the data active means activity change below about -75%, passing the limit was not always enough; inconclusive means no clear call, values can overlap the other calls;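 further: luminescence divided by OD600 gain over 9 h not by final OD600 alone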
# CR mimetic SO: reduction of superoxide in aged yeast, primary screen, HTS; superoxide response (% of plate mean), % at 10 µM; S. cerevisiae aged cells, superoxide DHE fluorescence; active compounds read low; 0.18% of 330,000 active; AID 2690, 2010;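 active means superoxide response under a set limit, about three screen SD below normal, cut at about 65% in these data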;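 further: yeast aged for seven days with compound at 30 °C before DHE staining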
# GSK3B inh: human GSK3beta kinase inhibitors, primary screen, biochemical, cell-free homogeneous, HTS; GST-GSK3beta kinase, ADP-Glo luminescence, 60 min; active compounds read low; 0.038% of 300,000 active; activity score (negative = inhibition), % at 10 µM;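 active means more than half of replicate wells score below -50%, meaning over 50% inhibition versus plate controls; inconclusive means some replicates but at most half score below -50%; inactive means no replicate scores below -50%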
#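 Assay system: GST-fused GSK3beta enzyme, cell-free / Medium: Tris pH 7.5 buffer with MgCl2, DTT, BSA, heparin / Also added: peptide substrate plus 25 µM ATP (final) / Compound: 10 µM single point / Timing: kinase reaction with compound 60 min at room temperature / Detection: ADP-Glo luminescence / Benchmarks: DMSO neutral wells and GW8510 at 20 µM as positive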
# JMH597 growth: Vibrio harveyi growth inhibition, confirmation, counter-screen for AI-2 quorum sensing project, JMH597 strain, OD600 absorbance; shares compounds with AI-2 QS mod; 9 h; lacks LuxN and CqsS sensors; growth inhibition, % at 7.5 µM; 1% of 750 active;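 active means every replicate shows growth inhibition above 50%; inconclusive means at least half, but not all, replicates pass that cutoff; inactive means fewer than half of replicates pass it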
# BB721 const-QS lum: luminescence inhibition in constitutive-on V. harveyi, confirmation, counter-screen for LuxS inhibitor project, strain BB721, luminescence readout; Vibrio harveyi BB721 luminescence, 9 h; shares compounds with AI-2 QS mod; inhibition, % at 7.5 µM; 95% of 750 active;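 active means inhibition above about 80% in every replicate, not just on average, limit read from the data; inconclusive means at least half of replicates past the limit, but not all; inactive means fewer than half of replicates past the limit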
# BB721 growth rt: growth inhibition of V. harveyi BB721, confirmation, cytotoxicity control for AI-2 quorum sensing inhibitors, strain BB721, absorbance OD600; shares compounds with AI-2 QS mod; Vibrio harveyi BB721 growth, 9 h; growth inhibition, % at 7.5 µM; 3% of 750 active; AID 2728, 2010;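 active means every replicate shows growth inhibition above 50%; inconclusive means at least half but not all replicates above 50% inhibition; inactive means under half of replicates above 50% inhibition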
# AI-2 QS JMH597: Vibrio harveyi AI-2 signaling luminescence modulation – JMH597 strain, confirmation; shares compounds with AI-2 QS mod; Vibrio harveyi JMH597 AI-2 quorum sensing luminescence, 9 h; luxN and CqsS knockout, AI-2 only; inhibition, % at 7.5 µM; 97% of 750 active;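 active means every replicate shows more than 75% inhibition of signal versus neutral control wells; inconclusive means half to three quarters of replicates exceed 75% inhibition; inactive means fewer than half of replicates exceed 75% inhibition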
# Hits are given with their value; - = inactive; ? = inconclusive; . = not tested or not shown.
SMILES,PolyA inhibitor,GSK3 alpha inh,STK33 kinase inh,AI-2 QS mod,CR mimetic SO,GSK3B inh,JMH597 growth,BB721 const-QS lum,BB721 growth rt,AI-2 QS JMH597
O=C1Nc2ccc(Br)cc2C1=C1CCCCC1,-,-,-,-,-,-,.,.,.,.
Nc1nc(SCC(=O)c2ccc([N+](=O)[O-])cc2)n[nH]1,-,-,-,-,-,-,.,.,.,.
Cc1ccc2c(c1)C1(C(=O)N2)N2CCCC2C(C(=O)c2ccc3ccccc3c2)C12C(=O)Nc1ccccc12 (stereo not given),.,.,.,-,.,.,.,.,.,.
COc1cccc(NC(=O)CN(C)C(=O)CCCc2nc3ccccc3s2)c1,-,-,-,-,-,-,.,.,.,.
COc1ccc(OCC(=O)Nc2ccc(S(=O)(=O)Nc3cc(C)on3)cc2)cc1,-,.,.,-84,-,-,-,91,-,92
Cc1ccsc1/C=N/Nc1ccc(C(=O)O)cc1,-,-,-,-91,-,-,-,98,65,99
O=c1c2c(-c3ccccc3)csc2nc2c3ccccc3c(NCCN3CCOCC3)nn12,-,.,.,-96.4,.,-,76.5,99.8,?,99.9
COc1ccc(C2CC(c3ccc(OC)cc3OC(C)=O)=NN2C(=O)c2ccccc2)cc1 (stereo not given),-,-,-,-,-,-,.,.,.,.
COc1ccc(NC(=O)CN(c2c(C)cccc2C)S(C)(=O)=O)cc1,-,-,-,-,-,-,.,.,.,.
COc1ccccc1Oc1ccc2c(c1)C(=O)N(c1ccc(O)cc1)C2=O,.,-,-,.,-,.,.,.,.,.
Cc1nn(CC(=O)Nc2ccc(S(N)(=O)=O)cc2)c(=O)c2ccccc12,-,-,-,-84,-,-,-,98,-,99
O=C(NNC(=S)NCc1ccc(Cl)cc1)c1cccnc1,-,-,-,-,-,-,.,.,.,.
O=C(NCc1ccc2c(c1)CCO2)Nc1ccccc1,-,-,-,-83,-,-,-,96,-,96
CCc1cc2c(=O)c(-c3ccc4c(c3)OCCO4)c(C)oc2cc1OS(C)(=O)=O,-,-,-,-,-,-,.,.,.,.
Nc1nc(SCC(=O)c2ccc(Oc3ccccc3)cc2)n[nH]1,-,-,-,-94,-,-,-,97,-,98
COC(=O)C1=C(CS(=O)(=O)c2cc(OC)ccc2OC)NC(=O)NC1c1ccc(O)c(OC)c1 (stereo not given),-,-,-,-,-,-,.,.,.,.
COc1ccc(N2CCN(S(=O)(=O)c3c(C)n(C)c(=O)n(C)c3=O)CC2)cc1,-,-,-,-,-,-,.,.,.,.
N#Cc1c(NCc2ccccc2)ccnc1NCc1cccnc1,-,-,-,-,-,-,.,.,.,.
Cc1nn(CC(=O)Nc2ccc(C(=O)N3CCCCC3)cc2)c(=O)c2ccccc12,-,-,-,-82,-,-,-,93,-,94
CCn1c(SCC(=O)Nc2ccc(F)cc2)nnc1-c1cnccn1,-,-,-,-,-,-,.,.,.,.
COc1c(N2CCNC(C)C2)c(F)cc2c(=O)c(C(=O)O)cn(C3CC3)c12 (stereo not given),-,-,-,-,-,-,.,.,.,.
O=C(Nc1cccc(Cl)c1)OCc1cnc(Cl)s1,-,-,-,?,-,-,-,92.0,-,91.9
O=C(NCc1ccc2c(c1)OCO2)Nc1ccc2nsnc2c1,-,-,-,-85,-,-,79,97,-,99
Clc1ccc(-c2nnc(CCc3ccccc3)o2)c(Cl)c1,-,-,-,-90,-,-,-,97,-,98
c1ccc(Oc2cc(-c3ccccc3)ncn2)cc1,-,-,-,-93,-,-,-,98,-,98
SMILES,PolyA inhibitor,GSK3 alpha inh,STK33 kinase inh,AI-2 QS mod,CR mimetic SO,GSK3B inh,JMH597 growth,BB721 const-QS lum,BB721 growth rt,AI-2 QS JMH597
O=C(NCCc1ccccc1F)C1CCCN(c2nc3ccccc3s2)C1 (stereo not given),-,-,-,-,-,-,.,.,.,.
Cc1cc(NS(=O)(=O)c2ccc(C(C)C)cc2)no1,-,-,-,-86,-,-,-,87,-,100
O=C(CNC(=O)c1cccc(Br)c1)N/N=C/c1cccs1,-,-,-,-83,-,-,-,91,-,91
COc1ccccc1NC(=O)Nc1ccccc1N1CCOCC1,-,-,-,-,-,-,.,.,.,.
CC(Nc1ccc(Br)cn1)c1cc(Cl)ccc1O (stereo not given),-,.,.,-86.4,.,-,-,96.5,-,97.3
COc1ccc(NC(=O)CSc2nnc(NC(=O)C3CCC3)s2)c(OC)c1,-,-,-,-,-,-,.,.,.,.
COC(=O)c1ccc(C)c(NC(=O)Cn2cnc3ccccc3c2=O)c1,-,-,-,-86.1,-,-,-,94.3,-,95.8
CCCOc1ccc(N2C(=O)CC(SCCN)C2=O)cc1 (stereo not given),-,-,-,-87,-,-,-,95,-,96
COc1ccc(/C=N/Nc2ccc(C(=O)O)cc2)cc1OC,-,-,-,-93,-,-,-,96,-,97
N#Cc1c(-c2ccncc2)c2c([nH]c1=O)-c1ccccc1OC2,-,-,-,-,-,-,.,.,.,.
CCCCOc1ccc(C)cc1CN(CCO)CCO,-,-,-,-,-,-,.,.,.,.
CCn1c(SCc2ccccc2)nnc1-c1ccc(S(=O)(=O)N2CCCCC2)cc1,-,-,-,?,-,-,-,88.8,-,94.4
CCc1nonc1NC(=O)c1oc2cc(Br)ccc2c1C,-,-,-,-,-,-,.,.,.,.
COc1ccc(CC(=O)Nc2ccc(S(=O)(=O)Nc3ncccn3)cc2)cc1,-,-,-,-91,-,-,-,93,-,96
Cc1nn(CC(=O)Nc2cccnc2)c(=O)c2ccccc12,-,-,-,-95,-,-,-,98,-,99
COC(=O)CN1C(=O)C2(OCCCO2)c2cc(Br)ccc21,-,-,-,-,-,-,.,.,.,.
CN(c1ccccc1)S(=O)(=O)c1ccc(C(=O)NNC(=O)c2ccccc2)cc1,.,.,.,.,-,.,.,.,.,.
O=C(NCCN1CCCCC1)Nc1ccc(Br)cc1,-,-,-,-,-,-,.,.,.,.
Nc1cccc(C(=O)Nc2cccc3ncccc23)c1,-,-,-,?,-,-,-,-,-,-
